According to ChEMBL document CHEMBL3120102, “Structure-based design, synthesis and biological evaluation of novel anthra[1,2-d]imidazole-6,11-dione homologues as potential antitumor agents” (2013):

Tests used:
MDA-MB-231 = assay: Cytotoxicity against human MDA-MB-231 cells assessed as cell growth at 10 uM after 48 hrs by SRB assay; assay type: functional; settings: MDA-MB-231, 48 h, read-out: Activity
In short: (§1)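 First stage of the NCI 60 human tumour cell line screen: a single dose is tested against every line. Cell growth is read as cellular protein by sulforhodamine B colorimetry after 48 h of drug exposure, with reference to a time-zero control and to untreated plates.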

PC-3 = assay: Cytotoxicity against human PC3 cells assessed as cell growth at 10 uM after 48 hrs by SRB assay; assay type: functional; settings: PC-3, 48 h, read-out: Activity; in short: as §1
[1] = Cytotoxicity against human UO31 cells assessed as cell growth at 10 uM after 48 hrs by SRB assay; assay type: functional; settings: UO-31, 48 h, read-out: Activity
In short: (§2)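 First stage of the NCI 60 human tumour cell line screen, with each compound tested at a single dose of 10. Cellular protein measured by sulforhodamine B colorimetry after 48 h drug exposure. Growth is calculated against a time-zero cell control and against plates not exposed to drug.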

TK-10 = assay: Cytotoxicity against human TK10 cells assessed as cell growth at 10 uM after 48 hrs by SRB assay; assay type: functional; settings: TK-10, 48 h, read-out: Activity; in short: as §2
SN12C = assay: Cytotoxicity against human SN12C cells assessed as cell growth at 10 uM after 48 hrs by SRB assay; assay type: functional; settings: read-out: Activity; in short: as §1
ACHN = assay: Cytotoxicity against human ACHN cells assessed as cell growth at 10 uM after 48 hrs by SRB assay; assay type: functional; settings: read-out: Activity
SK-OV-3 = assay: Cytotoxicity against human SKOV3 cells assessed as cell growth at 10 uM after 48 hrs by SRB assay; assay type: functional; settings: SK-OV-3, 48 h, read-out: Activity; in short: as §1
[2] = Cytotoxicity against human NCI-ADR-RES cells assessed as cell growth at 10 uM after 48 hrs by SRB assay; assay type: functional; settings: read-out: Activity; in short: as §1
[3] = Cytotoxicity against human OVCAR5 cells assessed as cell growth at 10 uM after 48 hrs by SRB assay; assay type: functional; settings: OVCAR-5, 48 h, read-out: Activity; in short: as §1
[4] = Cytotoxicity against human UACC257 cells assessed as cell growth at 10 uM after 48 hrs by SRB assay; assay type: functional; settings: UACC-257, 48 h, read-out: Activity; in short: as §2
SK-MEL-5 = assay: Cytotoxicity against human SK-MEL-5 cells assessed as cell growth at 10 uM after 48 hrs by SRB assay; assay type: functional; settings: SK-MEL-5, 48 h, read-out: Activity; in short: as §1
SK-MEL-2 = assay: Cytotoxicity against human SK-MEL-2 cells assessed as cell growth at 10 uM after 48 hrs by SRB assay; assay type: functional; settings: SK-MEL-2, 48 h, read-out: Activity; in short: as §1
MDA-MB-435 = assay: Cytotoxicity against human MDA-MB-435 cells assessed as cell growth at 10 uM after 48 hrs by SRB assay; assay type: functional; settings: MDA-MB-435, 48 h, read-out: Activity; in short: as §1
LOX IMVI = assay: Cytotoxicity against human LOXIMVI cells assessed as cell growth at 10 uM after 48 hrs by SRB assay; assay type: functional; settings: read-out: Activity
In short: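 NCI 60-cell-line screen, first stage: compound at a single dose of […] (unit as printed) for 48 h. Cellular protein was measured by sulforhodamine B colorimetry. Growth was determined using a time-zero cell control and plates not exposed to drug.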

U-251 = assay: Cytotoxicity against human U251 cells assessed as cell growth at 10 uM after 48 hrs by SRB assay; assay type: functional; settings: U-251, 48 h, read-out: Activity; in short: as §2
SNB-19 = assay: Cytotoxicity against human SNB19 cells assessed as cell growth at 10 uM after 48 hrs by SRB assay; assay type: functional; settings: SNB-19, 48 h, read-out: Activity; in short: as §2
SF-539 = assay: Cytotoxicity against human SF539 cells assessed as cell growth at 10 uM after 48 hrs by SRB assay; assay type: functional; settings: SF-539, 48 h, read-out: Activity; in short: as §1
SF-295 = assay: Cytotoxicity against human SF295 cells assessed as cell growth at 10 uM after 48 hrs by SRB assay; assay type: functional; settings: SF-295, 48 h, read-out: Activity; in short: as §1
SF-268 = assay: Cytotoxicity against human SF268 cells assessed as cell growth at 10 uM after 48 hrs by SRB assay; assay type: functional; settings: SF-268, 48 h, read-out: Activity; in short: as §1
SW-620 = assay: Cytotoxicity against human SW620 cells assessed as cell growth at 10 uM after 48 hrs by SRB assay; assay type: functional; settings: SW-620, 48 h, read-out: Activity; in short: as §2
HCC 2998 = assay: Cytotoxicity against human HCC2998 cells assessed as cell growth at 10 uM after 48 hrs by SRB assay; assay type: functional; settings: HCC 2998, 48 h, read-out: Activity
COLO 205 = assay: Cytotoxicity against human COLO205 cells assessed as cell growth at 10 uM after 48 hrs by SRB assay; assay type: functional; settings: COLO 205, 48 h, read-out: Activity
NCI-H522 = assay: Cytotoxicity against human NCI-H522 cells assessed as cell growth at 10 uM after 48 hrs by SRB assay; assay type: functional; settings: NCI-H522, 48 h, read-out: Activity; in short: as §1
NCI-H460 = assay: Cytotoxicity against human NCI-H460 cells assessed as cell growth at 10 uM after 48 hrs by SRB assay; assay type: functional; settings: NCI-H460, 48 h, read-out: Activity; in short: as §1
NCI-H23 = assay: Cytotoxicity against human NCI-H23 cells assessed as cell growth at 10 uM after 48 hrs by SRB assay; assay type: functional; settings: NCI-H23, 48 h, read-out: Activity; in short: as §1
CCRF-CEM = assay: Cytotoxicity against human CCRF-CEM cells assessed as cell growth at 10 uM after 48 hrs by SRB assay; assay type: functional; settings: read-out: Activity
[5] = biological target: Telomerase reverse transcriptase (Homo sapiens) (UniProt O14746); assay: Inhibition of human tert transcriptional activity assessed as SEAP activity at 100 uM after 24 hrs by SEAP reporter assay; design: scale not given: the % may be the effect or the level left
Chain of Telomerase reverse transcriptase (Homo sapiens) (O14746 whole entry): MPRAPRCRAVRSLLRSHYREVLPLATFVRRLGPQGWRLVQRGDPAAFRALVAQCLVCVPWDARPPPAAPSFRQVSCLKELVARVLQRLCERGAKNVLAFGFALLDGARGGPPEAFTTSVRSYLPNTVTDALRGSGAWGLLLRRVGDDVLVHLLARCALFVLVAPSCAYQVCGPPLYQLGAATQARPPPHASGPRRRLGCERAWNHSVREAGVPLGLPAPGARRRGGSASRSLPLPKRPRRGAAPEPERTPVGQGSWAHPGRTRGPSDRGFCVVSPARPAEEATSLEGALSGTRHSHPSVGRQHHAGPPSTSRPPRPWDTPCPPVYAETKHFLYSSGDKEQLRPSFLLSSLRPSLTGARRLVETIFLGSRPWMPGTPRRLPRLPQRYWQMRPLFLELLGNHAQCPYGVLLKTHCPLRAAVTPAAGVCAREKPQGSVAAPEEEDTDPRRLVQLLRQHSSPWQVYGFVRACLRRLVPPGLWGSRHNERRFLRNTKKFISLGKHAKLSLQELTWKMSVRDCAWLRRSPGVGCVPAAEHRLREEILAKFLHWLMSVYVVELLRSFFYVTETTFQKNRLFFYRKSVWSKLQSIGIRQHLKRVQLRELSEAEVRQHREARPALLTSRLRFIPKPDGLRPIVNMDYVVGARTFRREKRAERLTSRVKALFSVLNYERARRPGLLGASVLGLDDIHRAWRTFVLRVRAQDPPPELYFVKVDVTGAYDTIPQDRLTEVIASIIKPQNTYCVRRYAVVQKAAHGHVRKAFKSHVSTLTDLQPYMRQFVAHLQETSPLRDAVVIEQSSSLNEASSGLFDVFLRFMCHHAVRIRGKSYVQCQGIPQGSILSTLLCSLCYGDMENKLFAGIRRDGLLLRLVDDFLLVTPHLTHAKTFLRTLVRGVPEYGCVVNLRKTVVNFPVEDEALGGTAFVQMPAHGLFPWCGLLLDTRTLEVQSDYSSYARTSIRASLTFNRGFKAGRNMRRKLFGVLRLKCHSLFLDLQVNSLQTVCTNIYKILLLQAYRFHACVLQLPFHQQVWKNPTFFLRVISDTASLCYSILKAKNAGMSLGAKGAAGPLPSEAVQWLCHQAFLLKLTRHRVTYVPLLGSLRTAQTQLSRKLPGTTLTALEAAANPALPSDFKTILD
In short: (§3)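 Reporter assay for hTERT transcriptional activity using secreted alkaline phosphatase. About 2 × 10³ cells per well were grown for 24 h at 37 °C, then given fresh medium. Buffer was added to the medium: 2 M diethanolamine, 1 mM MgCl2 and 20 mM L-homoarginine. p-Nitrophenyl phosphate was added to 12 mM final. The rate of absorbance increase was read at 405 nm.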

[6] = biological target: Telomerase reverse transcriptase (Homo sapiens) (UniProt O14746); assay: Inhibition of human tert transcriptional activity assessed as SEAP activity at 10 uM after 24 hrs by SEAP reporter assay; design: scale not given: the % may be the effect or the level left; in short: as §3
[7] = Cytotoxicity against human H1299 cells assessed as cell viability at 100 uM after 48 hrs by MTT assay; assay type: functional; settings: NCI-H1299, 48 h, read-out: Activity
In short: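 About 2×10³ H1299 cells per well were grown for 24 h at 37 °C in 5% CO2. Compound was dissolved in DMSO immediately before use, diluted in complete medium and left on cells for 48 h. MTT was then added for 4 h at 37 °C, followed by SDS/DMF lysis buffer for 16 h at 37 °C. Absorbance was read at 550 nm.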

SMILES | growth at 10 µM (MDA-MB-231) [%] | growth at 10 µM (PC-3) [%] | growth at 10 µM [1] [%] | growth at 10 µM (TK-10) [%] | growth at 10 µM (SN12C) [%] | growth at 10 µM (ACHN) [%] | growth at 10 µM (SK-OV-3) [%] | growth at 10 µM [2] [%] | growth at 10 µM [3] [%] | growth at 10 µM [4] [%] | growth at 10 µM (SK-MEL-5) [%] | growth at 10 µM (SK-MEL-2) [%] | growth at 10 µM (MDA-MB-435) [%] | growth at 10 µM (LOX IMVI) [%] | growth at 10 µM (U-251) [%] | growth at 10 µM (SNB-19) [%] | growth at 10 µM (SF-539) [%] | growth at 10 µM (SF-295) [%] | growth at 10 µM (SF-268) [%] | growth at 10 µM (SW-620) [%] | other results
O=C1c2ccccc2C(=O)c2c1ccc1nc3n(c21)CCS3 | 94 | 93.9 | 45.8 | 58.8 | 74.9 | 59.4 | 87.4 | 84.1 | 105 | 80.6 | 65.9 | 99.9 | 83.1 | 65.9 | 72.5 | 74.5 | 74.1 | 78.6 | 56.1 | 69.3 | growth at 10 µM (HCC 2998): 94.8%; growth at 10 µM (COLO 205): 95.2%; growth at 10 µM (NCI-H522): 80.6%; growth at 10 µM (NCI-H460): 59.5%; growth at 10 µM (NCI-H23): 84.3%; growth at 10 µM (CCRF-CEM): 66.8%; Activity [5]: 48%; Activity [6]: 53%; viability at 100 µM [7]: 99%
CCSc1nc2ccc3c(c2[nH]1)C(=O)c1ccccc1C3=O | 84.8 | 53.8 | 49.2 | 74.1 | 67.9 | 37.6 | 24.7 | 85.7 | 85.4 | 112 | 63.9 | 81.7 | 68.4 | 36.7 | 65 | 87.9 | 58.6 | 101 | 75.7 | 84.5 | growth at 10 µM (HCC 2998): 89.4%; growth at 10 µM (COLO 205): 71.8%; growth at 10 µM (NCI-H522): 78.6%; growth at 10 µM (NCI-H460): 38.8%; growth at 10 µM (NCI-H23): 87.4%; growth at 10 µM (CCRF-CEM): 36.9%; Activity [5]: 17%; Activity [6]: 90%; viability at 100 µM [7]: 73%
O=C1c2ccccc2C(=O)c2c1ccc1nc(SCCN3CCCC3)[nH]c21 | 63.5 | 6.9 | 21.2 | 36.9 | 52.9 | 34.6 | 55.6 | 53.7 | 87.5 | 92.8 | 78.5 | 107 | 66.5 | 11.9 | 69.1 | 60.5 | 62.2 | 76.9 | 42 | 22.8 | growth at 10 µM (HCC 2998): 71.5%; growth at 10 µM (COLO 205): 17.1%; growth at 10 µM (NCI-H522): 81.5%; growth at 10 µM (NCI-H460): 34.1%; growth at 10 µM (NCI-H23): 66.9%; growth at 10 µM (CCRF-CEM): -15.4%; Activity [5]: 36%; Activity [6]: 98%; viability at 100 µM [7]: 21%
CN(C)CCCSc1nc2ccc3c(c2[nH]1)C(=O)c1ccccc1C3=O | 56.2 | 36.7 | 25.5 | 31.7 | 37.7 | 24.3 | 32.4 | 54.3 | 87.9 | 114 | 62.5 | 80 | 72.2 | 28.6 | 74.1 | 79.7 | 57.5 | 76 | 53.1 | 26.4 | growth at 10 µM (HCC 2998): 72.7%; growth at 10 µM (COLO 205): 62%; growth at 10 µM (NCI-H522): 69.3%; growth at 10 µM (NCI-H460): 23.2%; growth at 10 µM (NCI-H23): 53.8%; growth at 10 µM (CCRF-CEM): 8.49%; Activity [5]: 15%; Activity [6]: 86%; viability at 100 µM [7]: 22%
CCCSc1nc2ccc3c(c2[nH]1)C(=O)c1ccccc1C3=O | 26.4 | 66.8 | 24.5 | 35.5 | 80.4 | 27.2 | 38.9 | 50.2 | 99.7 | 86.3 | 78.5 | 79.3 | 77.4 | 62.6 | 63 | 92 | 24 | 37.2 | 47.8 | 104 | growth at 10 µM (HCC 2998): 81.9%; growth at 10 µM (COLO 205): 103%; growth at 10 µM (NCI-H522): 72.4%; growth at 10 µM (NCI-H460): 68.1%; growth at 10 µM (NCI-H23): 69.8%; growth at 10 µM (CCRF-CEM): 70.8%; Activity [5]: 33%; Activity [6]: 94%; viability at 100 µM [7]: 12%
O=C1c2ccccc2C(=O)c2c1ccc1[nH]c(=S)[nH]c21 | 108 | 78.8 | 97.8 | 112 | 88 | 96.2 | 103 | 110 | 129 | 105 | 86.7 | 134 | 114 | 84 | 88.8 | 91.3 | 91.3 | 118 | 90.3 | 97.6 | growth at 10 µM (HCC 2998): 114%; growth at 10 µM (COLO 205): 104%; growth at 10 µM (NCI-H522): 96.1%; growth at 10 µM (NCI-H460): 98.6%; growth at 10 µM (NCI-H23): 113%; growth at 10 µM (CCRF-CEM): 61.9%; Activity [5]: 31%; Activity [6]: 100%; viability at 100 µM [7]: 54%
